# Hits are enriched below; roughly 3% of the tested compounds scored in any of these assays.
# CHRM4 PAM: human M4 muscarinic receptor positive allosteric modulators, primary screen, CHO-K1 cells, Fluo-8 calcium fluorescence; actives 0.4% (n = 360,000); Muscarinic acetylcholine receptor M4 (Homo sapiens), P08173; CHO-K1 hM4/Gqi5, ACh EC20; 0% = ACh EC20, 100% = maximal ACh; activation, % at 3 µM; AID 624126, 2012;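 active = activation above its plate's cutoff, the mean activation of sample wells plus 3 SD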
# TAAR1 agonist: human TAAR1 agonists, primary screen, Fluo-8 calcium fluorescence, CHO RD-HGA16 cells; Trace amine-associated receptor 1 (Homo sapiens), Q96RJ0; vehicle wells 0%, saturating PEA agonist 100%; activation, % at 3 µM; actives 0.99% (n = 360,000);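 active = activation above the mean activation of all test compounds in the run plus 3 SD, cut at about 38% in these data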
# Target sequence (Q96RJ0 whole entry, looked up): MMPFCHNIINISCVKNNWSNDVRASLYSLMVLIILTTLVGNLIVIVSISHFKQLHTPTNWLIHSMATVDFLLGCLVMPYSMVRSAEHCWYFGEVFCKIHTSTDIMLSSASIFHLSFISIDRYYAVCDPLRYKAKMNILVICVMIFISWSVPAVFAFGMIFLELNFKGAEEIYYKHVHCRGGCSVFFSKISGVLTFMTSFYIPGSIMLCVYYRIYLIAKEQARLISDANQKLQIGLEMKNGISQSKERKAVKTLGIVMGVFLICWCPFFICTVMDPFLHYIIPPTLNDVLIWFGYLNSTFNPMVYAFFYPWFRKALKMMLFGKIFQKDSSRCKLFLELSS
#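 Test system: RD-HGA16 (CHO) cells co-expressing Gα16 and hTAAR1 | Doses: Single dose, 3 µM | Schedule: 17-24 h seeding, 75 min 37 °C dye, 30 min RT | Evaluation: % activation from peak over basal fluorescence ratio, DMSO-to-PEA scaled | Technique: Kinetic Fluo-8 calcium fluorescence | Benchmarks: Low control DMSO, high control PEA (EC100)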
# CHRM4 antagonist: human M4 muscarinic receptor antagonists, primary screen, CHO cells, Fluo-8 calcium fluorescence; Muscarinic acetylcholine receptor M4 (Homo sapiens), P08173; CHO-hM4 cells, ACh EC80; inhibition, % at 3 µM; actives 0.73% (n = 360,000);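 active = inhibition above its plate's cutoff, the mean inhibition of sample wells plus 3 SD, cut at about 27% in these data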;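 note: 0% = acetylcholine EC80 with DMSO and 100% = DMSO without agonist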
# CHRM4 agonist: human M4 muscarinic receptor agonists, primary screen, CHO-K1 cells, Fluo-8 calcium fluorescence; actives 0.14% (n = 360,000); activation, % at 3 µM; Muscarinic acetylcholine receptor M4 (Homo sapiens), P08173; CHO-K1 hM4/Gqi5; vehicle 0%, full acetylcholine response 100%;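 active = activation above the run mean over all test wells plus 3 SD, cut at about 32% in these data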;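 note: peak over basal fluorescence ratio per well then scaled between controls; 0% = DMSO wells and 100% = acetylcholine at EC100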
# TAAR1 antagonist: human TAAR1 antagonists, primary screen, Fluo-8 calcium fluorescence, CHO RD-HGA16 cells | Trace amine-associated receptor 1 (Homo sapiens), Q96RJ0 | antagonist | inhibition, % at 3 µM | actives 1.5% (n = 360,000);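 active = inhibition above a per-plate cutoff, the mean inhibition of test compounds on that plate plus 3 SD, cut at about 49% in these data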;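 note: 0% = DMSO plus EC80 beta-PEA response and 100% = DMSO alone without agonist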
#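 Material: RD-HGA16 CHO cells with stable hTAAR1 and Gα16; Dosing: single nominal final test compound concentration of 3 µM; Schedule: seeding 17-24 h prior, 75-min 37 °C, 30-min RT dye loading; Detection: kinetic Fluo-8 calcium fluorescence measurement; Measure: % inhibition from peak post-agonist over basal fluorescence ratio; Benchmarks: vehicle and agonist controls.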
# * marks the source's active call; other numbers are inactive results; nt = no result shown.
SMILES,CHRM4 PAM,TAAR1 agonist,CHRM4 antagonist,CHRM4 agonist,TAAR1 antagonist
CCn1c(C)cc(/C=C2/NC(=O)N(c3ccccc3)C2=O)c1C,-3.0,-1.3,5.0,1.5,0.0
COC(=O)C1=CN(c2ccc(OC)cc2)C=C(C(=O)OC)C1c1ccc([N+](=O)[O-])cc1,20.0*,1.6,-8.9,0.1,-22.4
O=C(C[n+]1cc(-c2ccccc2)n2c1CCC2)N1c2ccccc2Sc2ccccc21,-18.9,1.6,64.3*,0.0,-9.2
CC1CN(C(=O)c2ccc(S(=O)(=O)Nc3cccc(C(F)(F)F)c3)cc2)CC(C)O1 (configuration not stated),-2.4,58.9*,-10.8,11.8,17.1
COC(=O)[C@]12C[C@H](CC(=O)N3CCN(C(=O)c4ccco4)CC3)C(=O)N(Cc3ccc4c(c3)OCO4)C1=C[C@H](COCc1ccccc1)O[C@@H]2C,nt,2.2,nt,nt,11.5
COc1cccc(-c2cnc(C(O)c3ccc(Cl)cc3)[nH]2)c1 (configuration not stated),-2.3,1.8,-8.1,5.1,14.6
Cn1cnnc1SCC(=O)Nc1ccc2nc(SCc3cccc4ccccc34)sc2c1,16.4,41.7*,-1.7,8.9,16.6
COc1cccc(-c2cnc3c(NC=O)cc(-c4cccc(NC(C)=O)c4)cn23)c1,-5.6,9.0,3.5,17.4,55.1*
CC(=O)Nc1cccc(NC(=O)Cc2cccs2)c1,-6.7,-0.5,8.8,0.3,5.5
CC(=O)c1ccc(NC(=O)Nc2ccc(NS(=O)(=O)c3ccc(C)cc3)cc2)cc1,2.6,6.3,24.5,4.5,55.5*
COC(=O)[C@]12CCCCC=C1N(Cc1ccccc1)C(=O)[C@H](CC(=O)NCCCCc1ccccc1)C2,-1.8,9.4,-9.4,5.4,41.1
CC(C)Cn1c(N)c(C(=O)COC(=O)c2c(F)cccc2F)c(=O)n(C)c1=O,3.4,39.0*,-20.0,18.0,13.4
CC1(C(=O)NS(=O)(=O)c2ccccc2Cl)CCN1C(=O)c1ccco1 (configuration not stated),3.6,7.3,-3.3,-0.2,-10.1
COC(=O)c1ccc(CN2CCCC(CCC(=O)NCc3ccc(C)o3)C2)cc1 (configuration not stated),-20.3,-0.1,59.0*,0.5,-22.6
O=C1CC2(CCCC2)C(=O)N1CN1CCN(S(=O)(=O)c2cc(F)ccc2F)CC1,-1.1,1.4,-0.3,0.1,6.3
CCCCOCC1CN(CCCC)S(=O)(=O)c2c(Oc3ccc(SC)c(C)c3)cccc2O1 (configuration not stated),nt,0.3,nt,nt,-18.1
CN1CCCCC(NC(=O)c2ccccn2)C1=O (configuration not stated),nt,0.1,nt,nt,-0.2
COc1ccc([N+](=O)[O-])c(S(=O)(=O)c2ccccc2)n1,-7.0,-0.1,29.6*,-0.7,-10.5
C(=N\n1cnnc1)/c1ccc(OCc2ccccc2)cc1,2.6,12.5,-6.8,1.1,26.7
CC(C(=O)NCC1(c2ccccc2)CCCC1)N1CCOCC1 (configuration not stated),-14.3,4.3,22.5,0.0,5.2
COc1ccc(Cl)cc1C(=O)NNC(=S)NC(=O)c1cc(-c2ccc(Cl)cc2)nc2ccccc12,-1.4,37.5*,6.4,-0.1,16.0
O=C(NCc1ccccn1)c1ccc(=O)oc1,30.9*,15.2,10.3,0.5,1.9
Cc1ccc(C(=O)Nc2cc([N+](=O)[O-])ccc2C)cc1,11.1,-1.9,-5.8,0.0,-1.2
Cc1oc(-c2ccc(Cl)cc2)nc1CS(=O)CC(=O)NCc1ccccc1 (configuration not stated),20.6*,-0.7,-2.2,2.0,-6.5
CCCNC(=O)c1cc(C2CCCCN2C(=O)c2cc(C(C)(C)C)nn2C)on1 (configuration not stated),-4.2,0.5,3.1,0.7,-10.1
SMILES,CHRM4 PAM,TAAR1 agonist,CHRM4 antagonist,CHRM4 agonist,TAAR1 antagonist
CCOC(=O)Cc1csc(NC(=O)CSc2ncnc3c2cnn3-c2ccc(OC)cc2)n1,4.6,17.9,-7.6,8.9,50.0*
COc1ccc(-c2c(C#Cc3ccsc3)c3cc(-c4ccc5[nH]ccc5c4)ccc3n2C)cc1,5.0,0.7,4.3,-0.4,14.3
CCOC(=O)N1CCN(C(=O)COC(=O)COc2c(C)cc(C)cc2C)CC1,23.7*,-1.1,-14.7,1.1,-26.4
COc1cc(Cl)c(C)cc1NC(=O)COc1cc(C)nc(C(C)C)n1,32.6*,-1.4,2.9,1.2,-2.5
CC(C)(C)C(c1nc2ccccc2[nH]1)n1c(-c2cc(Cl)cc(Cl)c2)nc2ccccc21 (configuration not stated),-8.6,-1.4,-3.8,0.6,-24.6
CCCCCCSc1cc(-c2nc3cnccn3c2NCc2ccccc2)ccc1OC,8.7,nt,0.1,7.6,nt
CC1(C)CC(=O)C=C(c2cccc(OC(=O)c3ccc(Br)cc3)c2)C1=O,-2.1,3.6,-7.1,3.4,27.2
Cc1c(Cl)cccc1NC(=S)N1CCOCC1,10.2,3.6,-9.9,1.5,-2.3
CCOc1cc(CNCCSc2nnnn2C)cc(Br)c1OCc1ccc(F)cc1,-14.4,5.8,27.8*,22.4,20.7
O=C(CN1CCN(c2ccccc2O)CC1)Nc1ccccc1C(=O)NCCc1ccccc1,-8.7,17.6,17.5,17.6,60.7*
Cc1ccc(-n2c(C)cc(/C=C3\NC(=O)NC3=O)c2C)c(C)c1,-24.2,3.7,34.9*,-1.4,-36.4
O=C1NCC(COCC2CC=CCC2)O1 (configuration not stated),27.9*,13.9,17.5,1.9,-12.5
O=C(Nc1ccccc1)Nc1cc([N+](=O)[O-])ccc1F,2.9,41.4*,-10.8,10.6,2.8
O=C(CCN1CCC(c2ccccc2)C1)c1ccccc1 (configuration not stated),2.9,nt,-0.8,0.0,nt
COc1cccc(/C=N/n2c(N)c(S(=O)(=O)c3cccs3)c3nc4ccccc4nc32)c1,11.8,6.9,12.8,0.2,-6.1
COc1cc(C(=O)NC(=S)NNC(=O)c2ccc3c(c2)OCO3)cc(OC)c1OC,-2.6,52.0*,7.4,2.9,-11.6
O=C(Cn1c(=O)oc2cc(S(=O)(=O)N3CCCCCC3)ccc21)NC1CCCCC1,17.5*,1.0,-15.8,2.1,-8.5
COC(=O)C1=C(C)N(Cc2ccccc2C(F)(F)F)C(=NCc2ccc(C(F)(F)F)cc2)NC1c1cccc(F)c1 (configuration not stated),nt,8.9,nt,nt,-23.5
CC(=O)Nc1cc(-c2cccc(NS(C)(=O)=O)c2)cn2c(-c3ccccc3)cnc12,-5.9,6.0,-2.8,9.7,29.2

# Screening data (PubChem BioAssay)
